Test results as given in ChEMBL document CHEMBL4020714, “Design, synthesis, and evaluation of curcumin derivatives as Nrf2 activators and cytoprotectors against oxidative death” (Eur J Med Chem, 2017).
Active and inactive are the calls of the source. The calls are words filed in the database; no cut-off is given here.

Assays:
HepG2 = experiment: Antioxidant activity against t-BHP-induced oxidative stress in human HepG2 cells assessed as inhibition of intracellular ROS accumulation incubated for 24 hrs followed by t-BHP addition for 3 hrs by DCFH-DA staining based flow cytometric analysis; assay type: functional, cell-based
Method in brief: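 HepG2 cells (4×10^5/well) exposed to compound (1.25, 2.5 or 5 μM) or DMSO for 24 h, then to 900 μM t-BHP for 3 h. Cells collected, stained with 3 μM DCFH-DA for 30 min at 37 °C in the dark, washed with PBS, and analysed at once by flow cytometry (FITC channel). Values normalised to the corresponding control.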

[1] = molecular target: T1, Nuclear factor erythroid 2-related factor 2 (Homo sapiens) (UniProt Q16236); experiment: Activation of Nrf2 in human HepG2 cells assessed as increase in nuclear Nrf2 expression level at 5 uM after 1 to 6 hrs by Western blot analysis; assay type: cell-based
T1 sequence (whole entry): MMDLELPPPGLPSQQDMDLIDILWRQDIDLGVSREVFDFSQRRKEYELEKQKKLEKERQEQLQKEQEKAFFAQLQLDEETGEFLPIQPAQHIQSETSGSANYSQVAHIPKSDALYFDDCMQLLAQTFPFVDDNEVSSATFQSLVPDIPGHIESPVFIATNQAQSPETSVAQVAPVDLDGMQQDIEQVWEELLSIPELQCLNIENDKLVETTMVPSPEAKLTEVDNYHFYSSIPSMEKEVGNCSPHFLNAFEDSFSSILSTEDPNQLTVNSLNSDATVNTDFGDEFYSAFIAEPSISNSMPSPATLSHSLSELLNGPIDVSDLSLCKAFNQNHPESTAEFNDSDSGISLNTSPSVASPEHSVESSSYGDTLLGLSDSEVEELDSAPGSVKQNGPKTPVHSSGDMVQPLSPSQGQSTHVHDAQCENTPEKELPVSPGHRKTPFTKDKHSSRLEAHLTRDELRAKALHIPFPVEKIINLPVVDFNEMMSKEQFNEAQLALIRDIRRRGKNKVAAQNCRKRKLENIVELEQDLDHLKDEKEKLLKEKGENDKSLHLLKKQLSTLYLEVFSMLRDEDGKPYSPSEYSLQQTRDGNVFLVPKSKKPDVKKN
Method in brief: (§1)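 HepG2 cells (2×10^6/well) treated at the indicated concentrations and times. Whole-cell lysates, or nuclear and cytoplasmic fractions, are prepared and quantified by BCA. Samples are run at 40 μg/lane on 12% SDS-PAGE, transferred to nitrocellulose, probed with specific antibodies and HRP secondary (1/5000), and detected by ECL. Where used, LY294002 (15 μM), SP600125 (25 μM) or DTT (400 μM) is added 1 h before compound.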

[2] = molecular target: T1, Nuclear factor erythroid 2-related factor 2 (Homo sapiens); experiment: Activation of Nrf2 in human HepG2 cells assessed as increase in nuclear Nrf2 expression level at 5 uM after 12 hrs by Western blot analysis; assay type: cell-based; method in brief: as §1
[3] = molecular target: T1, Nuclear factor erythroid 2-related factor 2 (Homo sapiens); experiment: Activation of Nrf2 in human HepG2 cells assessed as increase in nuclear Nrf2 expression level after 3 hrs by Western blot analysis; assay type: cell-based; method in brief: as §1
[4] = molecular target: T1, Nuclear factor erythroid 2-related factor 2 (Homo sapiens); experiment: Activation of Nrf2 in human HepG2 cells assessed as increase in HO-1 expression level at 5 uM by Western blot analysis; assay type: cell-based; conditions: TDE = time-dependent effect; method in brief: as §1
[5] = molecular target: T1, Nuclear factor erythroid 2-related factor 2 (Homo sapiens); experiment: Activation of Nrf2 in human HepG2 cells assessed as increase in cytosolic Nrf2 expression level at 5 uM after 12 hrs by Western blot analysis; assay type: cell-based; method in brief: as §1
[6] = molecular target: T1, Nuclear factor erythroid 2-related factor 2 (Homo sapiens); experiment: (§2) Activation of Nrf2 in human HepG2 cells assessed as cytoprotection against t-BHP-induced oxidative cell death at 5 uM incubated for 24 hrs followed by compound removal with subsequent incubation with 900 uM of t-BHP for 6 hrs in presence of 3 uM HO-1 inhibitor ZnPP for 1 hr prior to compound treatment by MTT assay; assay type: cell-based
Method in brief: (§3)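 HepG2 cells (5×10^3/well) seeded and grown 24 h in 1640 medium with 10% FBS at 37 °C and 5% CO2. Compound is added for 24 h, then removed, and cells are challenged with 900 μM t-BHP for 6 h at 37 °C. MTT (0.5 mg/mL) is added for 4 h, formazan dissolved in DMSO, and absorbance read at 570 nm. Where used, inhibitors are added 1 h before compound. Mean ± SD of three independent experiments.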

[7] = molecular target: T1, Nuclear factor erythroid 2-related factor 2 (Homo sapiens); experiment: as §2, with “10” for “3”, “GCL” for “HO-1”, “BSO” for “ZnPP”; assay type: cell-based; method in brief: as §3
Homo sapiens = species on record: Homo sapiens; experiment: Induction of ERK phosphorylation in human HepG2 cells at 5 uM after 15 to 120 mins by Western blot analysis; assay type: cell-based; method in brief: as §1
[8] = molecular target: RAC-alpha serine/threonine-protein kinase (Homo sapiens) (UniProt P31749); experiment: Induction of Akt phosphorylation in human HepG2 cells at 5 uM by Western blot analysis; assay type: cell-based; conditions: TDE = time-dependent effect; method in brief: as §1
[9] = molecular target: c-Jun N-terminal kinase, JNK (Homo sapiens) (UniProt P45983+P53779+P45984); experiment: Induction of JNK phosphorylation in human HepG2 cells at 5 uM by Western blot analysis; assay type: cell-based; conditions: TDE = time-dependent effect; method in brief: as §1
[10] = molecular target: T1, Nuclear factor erythroid 2-related factor 2 (Homo sapiens); experiment: as §2, with “15” for “3”, “PI3K/Akt” for “HO-1”, “LY294002” for “ZnPP”; assay type: cell-based; method in brief: as §3
[11] = molecular target: T1, Nuclear factor erythroid 2-related factor 2 (Homo sapiens); experiment: Activation of Nrf2 in human HepG2 cells assessed as increase in GCLC expression level at 5 uM in presence of 25 uM JNK inhibitor SP600125 for 1 hr prior to compound treatment by Western blot analysis; assay type: cell-based; method in brief: as §1
[12] = molecular target: T1, Nuclear factor erythroid 2-related factor 2 (Homo sapiens); experiment: Activation of Nrf2 in human HepG2 cells assessed as increase in GCLM expression level at 5 uM in presence of 25 uM JNK inhibitor SP600125 for 1 hr prior to compound treatment by Western blot analysis; assay type: cell-based; method in brief: as §1
[13] = molecular target: T1, Nuclear factor erythroid 2-related factor 2 (Homo sapiens); experiment: as §2, with “400” for “3”, “metal ion chelator EDTA” for “HO-1 inhibitor ZnPP”; assay type: cell-based
[14] = molecular target: Kelch-like ECH-associated protein 1 (Homo sapiens) (UniProt Q14145); experiment: Induction of keap1-dependent Nrf2 stabilization in human HepG2 cells assessed as upregulation of total Nrf2 level at 5 uM pretreated for 3 hrs followed by coincubation with 5 ug/ml cycloheximide for 24 hrs by Western blot analysis; assay type: cell-based
Method in brief: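 HepG2 cells pretreated with or without 5 μM compound for 3 h, then given 5 μg/mL cycloheximide for the indicated periods (up to 24 h). Total lysates are immunoblotted for Nrf2. Half-life is obtained by fitting a single-phase decay model.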

[15] = molecular target: T1, Nuclear factor erythroid 2-related factor 2 (Homo sapiens); experiment: as §2, with “100” for “3”, “iron chelator DFO” for “HO-1 inhibitor ZnPP”; assay type: cell-based; method in brief: as §3
[16] = molecular target: T1, Nuclear factor erythroid 2-related factor 2 (Homo sapiens); experiment: as §2, with “400” for “3”, “DTT” for “HO-1 inhibitor ZnPP”; assay type: cell-based; method in brief: as §3
[17] = molecular target: T1, Nuclear factor erythroid 2-related factor 2 (Homo sapiens); experiment: Activation of Nrf2 in human HepG2 cells assessed as increase in GCLC expression level after 3 hrs by Western blot analysis; assay type: cell-based; method in brief: as §1
[18] = molecular target: T1, Nuclear factor erythroid 2-related factor 2 (Homo sapiens); experiment: Activation of Nrf2 in human HepG2 cells assessed as increase in GCLM expression level after 3 hrs by Western blot analysis; assay type: cell-based; method in brief: as §1

Chain of Kelch-like ECH-associated protein 1 (Homo sapiens) (Q14145 whole entry): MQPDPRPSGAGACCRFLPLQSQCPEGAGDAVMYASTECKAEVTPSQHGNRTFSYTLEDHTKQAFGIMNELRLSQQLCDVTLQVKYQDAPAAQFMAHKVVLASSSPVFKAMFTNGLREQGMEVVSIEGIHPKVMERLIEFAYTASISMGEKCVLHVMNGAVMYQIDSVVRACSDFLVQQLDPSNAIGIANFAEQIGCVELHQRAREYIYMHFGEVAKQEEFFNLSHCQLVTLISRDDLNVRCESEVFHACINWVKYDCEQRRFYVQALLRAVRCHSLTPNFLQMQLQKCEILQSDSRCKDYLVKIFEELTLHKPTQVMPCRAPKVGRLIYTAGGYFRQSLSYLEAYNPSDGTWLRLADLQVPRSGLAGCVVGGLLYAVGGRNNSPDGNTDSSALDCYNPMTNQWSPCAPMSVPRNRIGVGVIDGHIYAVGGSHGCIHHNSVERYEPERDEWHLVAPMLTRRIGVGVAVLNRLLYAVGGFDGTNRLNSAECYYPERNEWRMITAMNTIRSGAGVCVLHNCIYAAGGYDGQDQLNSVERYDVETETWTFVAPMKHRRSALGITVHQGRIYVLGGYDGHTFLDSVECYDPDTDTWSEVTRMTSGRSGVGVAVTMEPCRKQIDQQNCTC
Chain of RAC-alpha serine/threonine-protein kinase (Homo sapiens) (P31749 whole entry): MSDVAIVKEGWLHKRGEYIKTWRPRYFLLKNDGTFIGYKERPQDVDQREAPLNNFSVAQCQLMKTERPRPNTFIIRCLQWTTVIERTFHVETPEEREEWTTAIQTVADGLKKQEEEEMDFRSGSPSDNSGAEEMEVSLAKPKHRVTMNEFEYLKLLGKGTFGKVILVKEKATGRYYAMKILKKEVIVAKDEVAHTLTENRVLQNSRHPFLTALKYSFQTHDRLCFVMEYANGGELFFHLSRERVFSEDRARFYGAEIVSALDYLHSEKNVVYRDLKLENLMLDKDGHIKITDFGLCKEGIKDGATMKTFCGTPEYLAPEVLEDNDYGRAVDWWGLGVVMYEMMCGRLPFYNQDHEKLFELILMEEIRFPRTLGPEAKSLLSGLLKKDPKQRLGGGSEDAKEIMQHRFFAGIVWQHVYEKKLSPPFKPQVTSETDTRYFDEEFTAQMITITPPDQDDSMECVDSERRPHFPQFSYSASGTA

- Activity [1]: Active
- Activity [2]: inactive
- Activity [3]: Dose-dependent effect
- Activity [4]: Tde
- Activity [5]: inactive
- Activity [8]: Tde
- Activity [9]: Tde
- Activity [11]: inactive
- Activity [12]: inactive
- Activity [14]: Active
- Activity [17]: Active
- Activity [18]: Active
Structure (SMILES): CC(C)(C(=O)/C=C/c1ccc(O)c(O)c1)C(=O)/C=C/c1ccc(O)c(O)c1
- inhibition (HepG2): Dose-dependent effect
- Activity [6]: inactive
- Activity [7]: inactive
- Activity (Homo sapiens): inactive
- Activity [10]: inactive
- Activity [13]: inactive
- Activity [15]: inactive
- Activity [16]: inactive
